Results from ChEMBL document CHEMBL1124360, “Dihydropyrimidines: novel calcium antagonists with potent and long-lasting vasodilative and antihypertensive activity” (J Med Chem, 1989).

Tests used:
Canis familiaris [1] = experiment: Effective dose that lowers vascular resistance by, 30% in dogs when administered intravenously; type: functional; details: Canis lupus familiaris, iv
Procedure, shortened: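 Mongrel dogs (7-15 kg, either sex) are anesthetized with thiopental 30 mg/kg iv or ip, then urethane 400 mg/kg plus α-chloralose 60 mg/kg iv, and ventilated. Left vertebral flow is measured by electromagnetic probe and femoral arterial pressure is recorded. Resistance is pressure divided by flow. Compounds in ethanol are given iv at 0.05 mL/kg in cumulative rising doses; the dose cutting resistance 30% is taken (N = 3).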

Canis familiaris [2] = experiment: (§1) Time to peak response on lowering of vascular resistance, in dogs when administered intravenously; type: organism-based, Canis lupus familiaris; details: dog, in vivo, iv
Canis familiaris [3] = organism: Canis familiaris; experiment: Effective dose against atrioventricular conduction in dogs at which they prolong atrioventricular conduction time by 30%; type: functional; details: Canis lupus familiaris
Procedure, shortened: (§2)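 Anesthetized open-chest dogs; atrium paced with square-wave pulses of 1.5-2.5 V, 2 ms, at 2.5 Hz. AV conduction time is the interval between atrial and ventricular electrograms. Compounds are dissolved in 100% DMSO and injected iv into the femoral vein at 0.05 mL/kg. Reported as the dose prolonging AVCT by 30% (mean ± SE, N = 4-5) or the dose inducing AV block.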

Canis familiaris [4] = organism: Canis familiaris; experiment: Dose at which compound induce atrioventricular block in dogs; AV means atrioventricular; range is 1000-3000; type: functional, Canis lupus familiaris; procedure, shortened: as §2
[5] = molecular target: T1, Voltage-gated L-type calcium channel (Rattus norvegicus, UniProt P22002+Q02485+P27732); experiment: Inhibition of [3H]- Nitrendipine binding to L-type calcium channels of rat cerebral cortex; type: tissue-based
Procedure, shortened: (§3)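 Rat cerebral cortex is homogenized in ice-cold 50 mM Tris-HCl pH 7.7 and washed by repeated 40000g spins. Homogenate is incubated with 0.2 nM [³H]nitrendipine and drug for 1 h at 25 °C, then vacuum-filtered on glass-fiber filters and counted by liquid scintillation. Nonspecific binding is defined with 1 μM unlabeled nitrendipine.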

Canis familiaris [6] = experiment: as §1; type: ADME, organism-based, Canis lupus familiaris; details: dog, in vivo, iv
Canis familiaris [7] = organism: Canis familiaris; experiment: Dose at which compound induce atrioventricular block in dogs; range is 100-3000; type: functional, Canis lupus familiaris; procedure, shortened: as §2
[8] = molecular target: T1, Voltage-gated L-type calcium channel; experiment: Inhibition of [3H]nitrendipine binding to L-type calcium channels of rat cerebral cortex; type: tissue-based; procedure, shortened: as §3
Canis familiaris [9] = organism: Canis familiaris; experiment: Dose at which compound induce atrioventricular block in dogs; range is 100-300; type: functional, Canis lupus familiaris; procedure, shortened: as §2

| SMILES | ED30 (Canis familiaris [1]) [µg/kg] | other results |
| --- | --- | --- |
| CCOC(=O)C1=C(C)N=C(C)N(C(=O)OCC)C1c1ccccc1Br (configuration not stated) | 5 |  |
| CC1=C(C(=O)OC(C)C)C(c2ccccc2[N+](=O)[O-])N(C(=O)OCCN(Cc2ccccc2)Cc2ccc3ccccc3c2)C=N1 (configuration not stated) | > 100 |  |
| CC1=C(C(=O)OC(C)C)C(c2ccccc2[N+](=O)[O-])N(C(=O)OCCN(Cc2ccccc2)Cc2ccc3ccccc3c2)C(C(C)C)=N1 (configuration not stated) | > 100 |  |
| CC1=C(C(=O)OC(C)C)C(c2ccccc2[N+](=O)[O-])N(C(=O)OCCN(Cc2ccccc2)Cc2ccc3ccccc3c2)C(N(C)C)=N1 (configuration not stated) | > 100 |  |
| CCOC(=O)C1=C(C)NC(=O)N(C(=O)OCCN(C)Cc2ccccc2)C1c1cccc(Cl)c1 (configuration not stated) | 43 |  |
| CC1=NC(C)=C(C(=O)OCC2CC2)C(c2ccccc2[N+](=O)[O-])N1C(=O)OCCN(CCCc1ccccc1)Cc1ccccc1 (configuration not stated) | 4.3 | Tp (Canis familiaris [2]): 4.8 min; ED30 (Canis familiaris [3]): 843 µg/kg; AV block (Canis familiaris [4]): 1000 µg/kg |
| CC1=NC(C)=C(C(=O)OCC2CC2)C(c2ccccc2[N+](=O)[O-])N1C(=O)OCCN(C/C=C/c1ccccc1)Cc1ccccc1 (configuration not stated) | 3.9 | Tp (Canis familiaris [2]): 5.6 min |
| CCOC(=O)C1=C(C)N=C(C)N(C(=O)OCCN(C)Cc2ccccc2)C1c1ccccc1[N+](=O)[O-] (configuration not stated) | 0.75 |  |
| CC1=NC(C)=C(C(=O)OC(C)C)C(c2ccccc2[N+](=O)[O-])N1C(=O)OCCN(Cc1ccccc1)Cc1ccc2ccccc2c1 (configuration not stated) | 1.8 | ED30 (Canis familiaris [3]): 762 µg/kg; AV block (Canis familiaris [4]): 1000 µg/kg; IC50 [5]: 7.08 nM; Tp (Canis familiaris [6]): 7.9 min |
| CO/C(O)=C1/C(C)=NC(C)=C(C(=O)OCCN2CCN(C(c3ccccc3)c3ccccc3)CC2)C1c1cccc([N+](=O)[O-])c1 (configuration not stated) |  | IC50 [5]: 8.68 nM |
| CC1=NC(C)=C(C(=O)OC(C)C)C(c2ccccc2[N+](=O)[O-])N1C(=O)OCCN(CCc1ccccc1)Cc1ccccc1 (configuration not stated) | 1.2 | Tp (Canis familiaris [2]): 2.7 min |
| CCCCCCCOC(=O)C1=C(C)N=C(C)N(C(=O)OCC)C1c1ccccc1[N+](=O)[O-] (configuration not stated) | 23 |  |
| CC1=NC(C)=C(C(=O)OC(C)C)C(c2ccccc2[N+](=O)[O-])N1C(=O)OCCN(Cc1ccccc1)Cc1ccccc1 (configuration not stated) | 2.8 | Tp (Canis familiaris [2]): 2.6 min |
| CCC1N=C(C)/C(=C(/O)OC(C)C)C(c2ccccc2[N+](=O)[O-])N1C(=O)OCN(Cc1ccccc1)Cc1ccc(Cl)c(Cl)c1 (configuration not stated) | 19.5 | Tp (Canis familiaris [2]): 5.5 min |
| CSC1=NC(C)=C(C(=O)OC(C)C)C(c2ccccc2[N+](=O)[O-])N1C(=O)OCCN(Cc1ccccc1)Cc1ccc2ccccc2c1 (configuration not stated) | > 100 |  |
| CCOC(=O)C1=C(Cl)N=C(C)N(C(=O)OCCN(Cc2ccccc2)Cc2ccc3ccccc3c2)C1c1ccccc1[N+](=O)[O-] (configuration not stated) | 10 | Tp (Canis familiaris [2]): 5.2 min |
| CCOC(=O)C1=C(COCCN(Cc2ccccc2)Cc2ccc(Cl)c(Cl)c2)N=C(C)N(C(=O)OC)C1c1ccccc1[N+](=O)[O-].Cl (configuration not stated) | > 100 |  |
| CCCCCCCOC(=O)N1C(=O)NC(C)=C(C(=O)OCC2CC2)C1c1ccccc1[N+](=O)[O-] (configuration not stated) | 2.3 | Tp (Canis familiaris [2]): 1.9 min |
| CC1=NC(C)=C(C(=O)OCC2CC2)C(c2ccccc2[N+](=O)[O-])N1C(=O)OCCN(C)Cc1ccccc1 (configuration not stated) | 0.5 |  |
| CCCCCCCOC(=O)C1=C(C)N=C(C)N(C(=O)OCCCCCCC)C1c1ccccc1[N+](=O)[O-] (configuration not stated) | 180 |  |
| CCC1N=C(C)/C(=C(/O)OC(C)C)C(c2ccccc2[N+](=O)[O-])N1C(=O)OCN(Cc1ccccc1)Cc1ccc2ccccc2c1 (configuration not stated) | 13.5 | Tp (Canis familiaris [2]): 7.2 min |
| CCCCCCCOC(=O)C1=C(C)N=C(C)N(C(=O)OCCN(Cc2ccccc2)Cc2ccccc2)C1c1ccccc1[N+](=O)[O-] (configuration not stated) | > 30 |  |

| SMILES | ED30 (Canis familiaris [1]) [µg/kg] | other results |
| --- | --- | --- |
| CCOC(=O)N1C(CC)=NC(C)=C(C(=O)OC(C)C)C1c1ccccc1[N+](=O)[O-] (configuration not stated) | 8 |  |
| CC1=C(C(=O)OC(C)C)C(c2ccccc2[N+](=O)[O-])N(C(=O)OCCN(Cc2ccccc2)Cc2ccccc2)C(C(F)(F)F)=N1 (configuration not stated) | 6.8 |  |
| CCOC(=O)C1=C(C)N=C(C)N(C(=O)OCC)C1c1ccccc1[N+](=O)[O-] (configuration not stated) | 3 |  |
| CC1=NC(C)=C(C(=O)OC(C)C)C(c2ccccc2[N+](=O)[O-])N1C(=O)OCCN(Cc1ccccc1)c1ccccc1 (configuration not stated) | 0.74 | Tp (Canis familiaris [2]): 1.9 min |
| CC1=NC(C)=C(C(=O)OC(C)C)C(c2ccccc2[N+](=O)[O-])N1C(=O)OCCN(Cc1ccccc1)Cc1ccc(Cl)c(Cl)c1 (configuration not stated) | 2.1 | ED30 (Canis familiaris [3]): 596 µg/kg; AV block (Canis familiaris [4]): 1000 µg/kg; IC50 [5]: 2.05 nM; Tp (Canis familiaris [6]): 10.8 min |
| CCCCOC(=O)C1=C(C)N=C(C)N(C(=O)OCCN(Cc2ccccc2)Cc2ccccc2)C1c1ccccc1[N+](=O)[O-] (configuration not stated) | 6.8 | Tp (Canis familiaris [2]): 4.7 min |
| CCC1=NC(C)=C(C(=O)OC(C)C)C(c2ccccc2[N+](=O)[O-])N1C(=O)OCCN(Cc1ccccc1)Cc1ccc2ccccc2c1 (configuration not stated) | 27 |  |
| CCOC(=O)C1=C(C)NC(=O)N(C(=O)OCC(c2ccccc2)c2ccccc2)C1c1cccc([N+](=O)[O-])c1 (configuration not stated) | 10.6 |  |
| CCOC(=O)N1C(C(F)(F)F)=NC(C)=C(C(=O)OC(C)C)C1c1ccccc1[N+](=O)[O-] (configuration not stated) | 8.3 |  |
| CCCCCCCOC(=O)N1C(=O)NC(C)=C(C(=O)OCC2CC2)C1c1cccc([N+](=O)[O-])c1 (configuration not stated) | 3 |  |
| CCOC(=O)C1=C(C)N=C(C)N(C(=O)OCC)C1c1ccccc1Cl (configuration not stated) | 5 |  |
| CCOC(=O)C1=C(C)N=C(C)N(C(=O)OCC)C1c1cccc([N+](=O)[O-])c1 (configuration not stated) | 10 |  |
| CCCCCCCOC(=O)N1C(C)=NC(C)=C(C(=O)OCC)C1c1ccccc1[N+](=O)[O-] (configuration not stated) | 3.2 |  |
| CCCCCCCOC(=O)N1C(C)=NC(C)=C(C(=O)OCC2CC2)C1c1ccccc1[N+](=O)[O-] (configuration not stated) | 5.6 |  |
| CCOC(=O)N1C(C)=NC(C)=C(C(=O)OCCN(C)Cc2ccccc2)C1c1ccccc1[N+](=O)[O-] (configuration not stated) | 13 |  |
| CC1=C(C(=O)OCC2CC2)C(c2cccc([N+](=O)[O-])c2)N(C(=O)OCCN(C)Cc2ccccc2)C(=O)N1 (configuration not stated) | 13 |  |
| CC1=C(C(=O)OC(C)C)C(c2ccccc2[N+](=O)[O-])N(C(=O)OCCN(Cc2ccccc2)Cc2ccc3ccccc3c2)C(=O)N1 (configuration not stated) | 10 | Tp (Canis familiaris [2]): 7.8 min |
| COC(=O)C1=C(C)NC(C)=C(C(=O)OCCN(C)Cc2ccccc2)C1c1cccc([N+](=O)[O-])c1 (configuration not stated) [NICARDIPINE] | 3 | ED30 (Canis familiaris [3]): 175 µg/kg; AV block (Canis familiaris [7]): 100 µg/kg; IC50 [8]: 2.66 nM; Tp (Canis familiaris [6]): 1.2 min |
| COC(=O)C1=C(C)NC(C)=C(C(=O)OC)C1c1ccccc1[N+](=O)[O-] [NIFEDIPINE] | 0.5 | Tp (Canis familiaris [6]): 0.7 min |
| COC(=O)C1=C(C#N)NC(C)=C(C(=O)OC(C)C)C1c1cccc([N+](=O)[O-])c1 (configuration not stated) [NILVADIPINE] |  | ED30 (Canis familiaris [3]): 34 µg/kg; AV block (Canis familiaris [9]): 100 µg/kg; IC50 [8]: 1.04 nM |
| CCOC(=O)C1=C(C)NC(C)=C(C(=O)OC)C1c1cccc([N+](=O)[O-])c1 (configuration not stated) [NITRENDIPINE] | 1.2 | Tp (Canis familiaris [2]): 1 min |
